{"source": "ChEMBL document CHEMBL4152257", "about": "“Discovery of novel β-carboline/acylhydrazone hybrids as potent antitumor agents and overcome drug resistance” (Eur J Med Chem, 2018)", "key": {"[1]": {"experiment": "Selectivity ratio of IC50 for HUVEC to IC50 for human A549/TR cells", "assay_type": "toxicity", "details": "HUVEC versus A549/TR cells"}, "MCF7 [2]": {"test_system": "MCF7", "experiment": "Antiproliferative activity against human MCF7 cells after 48 to 72 hrs by MTT assay", "assay_type": "functional, cell-based", "summary_of_the_method": "(§1)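 Cells in log phase seeded and allowed to adhere, then exposed to graded compound concentrations for 48 h or 72 h; MTT added for a further 2-3 h, formazan dissolved in DMSO. IC50 taken from dose-response curves; mean ± SD of at least three independent experiments.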"}, "NCI/ADR-RES [3]": {"test_system": "NCI/ADR-RES", "experiment": "Induction of apoptosis in human MCF7/ADR cells assessed as necrotic cells at 30 uM after 48 hrs by annexin V-FITC/PI dual staining based flow cytometry (reference value: 2.43%)", "assay_type": "functional"}, "NCI/ADR-RES [4]": {"test_system": "NCI/ADR-RES", "experiment": "Induction of apoptosis in human MCF7/ADR cells assessed as early apoptotic cells at 100 uM after 48 hrs by annexin V-FITC/PI dual staining based flow cytometry (reference value: 2.72%)", "assay_type": "functional"}, "MCF7 [5]": {"test_system": "MCF7", "experiment": "Induction of apoptosis in human MCF7 cells assessed as late apoptotic cells after 48 hrs by annexin V-FITC/PI dual staining based flow cytometry", "assay_type": "functional, cell-based"}, "MCF7 [6]": {"test_system": "MCF7", "experiment": "Cell cycle arrest in human MCF7 cells assessed as accumulation at G2/M phase after 18 hrs by propidium iodide staining based flow cytometry", "assay_type": "functional"}, "MCF7 [7]": {"test_system": "MCF7", "experiment": "Induction of apoptosis in human MCF7 cells assessed as viable cells at 100 uM after 48 hrs by annexin V-FITC/PI dual staining based flow cytometry (reference value: 77.8%)", "assay_type": "functional", "details": "MCF7, 48 h, read-out: Activity"}, "[8]": {"experiment": "Resistance index, ratio of IC50 for human A2780T cells to IC50 for human A2780S cells", "assay_type": "functional"}, "Raji [9]": {"test_system": "Raji", "experiment": "Antiproliferative activity against human Raji cells after 48 to 72 hrs by MTT assay", "assay_type": "functional, cell-based", "summary_of_the_method": "as §1"}, "NCI/ADR-RES [10]": {"test_system": "NCI/ADR-RES", "experiment": "Antiproliferative activity against human MCF7/ADR cells after 48 to 72 hrs by MTT assay", "assay_type": "functional, cell-based", "summary_of_the_method": "as §1"}, "MCF7 [11]": {"test_system": "MCF7", "experiment": "Cell cycle arrest in human MCF7 cells assessed as accumulation at G0/G1 phase at 100 uM after 18 hrs by propidium iodide staining based flow cytometry (reference value: 45.22%)", "assay_type": "functional"}, "NCI/ADR-RES [12]": {"test_system": "NCI/ADR-RES", "experiment": "Induction of apoptosis in human MCF7/ADR cells assessed as early apoptotic cells at 3 uM after 48 hrs by annexin V-FITC/PI dual staining based flow cytometry (reference value: 2.72%)", "assay_type": "functional"}, "A2780/Taxol": {"test_system": "A2780/Taxol", "experiment": "Antiproliferative activity against human A2780T cells after 48 to 72 hrs by MTT assay", "assay_type": "functional, cell-based", "summary_of_the_method": "as §1"}, "NCI/ADR-RES [13]": {"test_system": "NCI/ADR-RES", "experiment": "Induction of apoptosis in human MCF7/ADR cells assessed as viable cells at 100 uM after 48 hrs by annexin V-FITC/PI dual staining based flow cytometry (reference value: 89.8%)", "assay_type": "functional", "details": "read-out: Activity"}, "MCF7 [14]": {"test_system": "MCF7", "experiment": "Induction of apoptosis in human MCF7 cells assessed as late apoptotic cells at 30 uM after 48 hrs by annexin V-FITC/PI dual staining based flow cytometry (reference value: 11.1%)", "assay_type": "functional"}, "NCI/ADR-RES [15]": {"test_system": "NCI/ADR-RES", "experiment": "Induction of apoptosis in human MCF7/ADR cells assessed as viable cells at 10 uM after 48 hrs by annexin V-FITC/PI dual staining based flow cytometry (reference value: 89.8%)", "assay_type": "functional", "details": "read-out: Activity"}, "MCF7 [16]": {"test_system": "MCF7", "experiment": "Induction of apoptosis in human MCF7 cells assessed as necrotic cells at 3 uM after 48 hrs by annexin V-FITC/PI dual staining based flow cytometry (reference value: 0.16%)", "assay_type": "functional"}, "MCF7 [17]": {"test_system": "MCF7", "experiment": "Cell cycle arrest in human MCF7 cells assessed as accumulation at G2/M phase at 3 uM after 18 hrs by propidium iodide staining based flow cytometry (reference value: 9.98%)", "assay_type": "functional"}, "Raji [18]": {"test_system": "Raji", "experiment": "Antiproliferative activity against human Raji cells at 1 uM after 48 to 72 hrs by MTT assay relative to control", "assay_type": "functional", "summary_of_the_method": "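Single-concentration screen in the MTT proliferation assay: log-phase cells seeded and allowed to adhere, exposed to compound at 1 µM for 48 h or 72 h, MTT added for 2-3 h, formazan dissolved in DMSO; percent inhibition versus control.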"}, "NCI/ADR-RES [19]": {"test_system": "NCI/ADR-RES", "experiment": "Induction of apoptosis in human MCF7/ADR cells assessed as late apoptotic cells at 10 uM after 48 hrs by annexin V-FITC/PI dual staining based flow cytometry (reference value: 5.02%)", "assay_type": "functional"}, "MCF7 [20]": {"test_system": "MCF7", "experiment": "Induction of apoptosis in human MCF7 cells assessed as late apoptotic cells at 100 uM after 48 hrs by annexin V-FITC/PI dual staining based flow cytometry (reference value: 11.1%)", "assay_type": "functional"}, "[21]": {"experiment": "Selectivity ratio of IC50 for HUVEC to IC50 for human A2780T cells", "assay_type": "toxicity", "details": "HUVEC versus A2780T cells"}, "[22]": {"experiment": "Selectivity ratio of IC50 for HUVEC to IC50 for human A2780S cells", "assay_type": "toxicity", "details": "HUVEC versus A2780S cells"}, "NCI/ADR-RES [23]": {"test_system": "NCI/ADR-RES", "experiment": "Induction of apoptosis in human MCF7/ADR cells assessed as early apoptotic cells at 10 uM after 48 hrs by annexin V-FITC/PI dual staining based flow cytometry (reference value: 2.72%)", "assay_type": "functional"}, "MCF7 [24]": {"test_system": "MCF7", "experiment": "Cell cycle arrest in human MCF7 cells assessed as accumulation at S phase at 3 uM after 18 hrs by propidium iodide staining based flow cytometry (reference value: 44.80%)", "assay_type": "functional"}, "MCF7 [25]": {"test_system": "MCF7", "experiment": "Induction of apoptosis in human MCF7 cells assessed as early apoptotic cells at 10 uM after 48 hrs by annexin V-FITC/PI dual staining based flow cytometry (reference value: 11%)", "assay_type": "functional"}, "NCI/ADR-RES [26]": {"test_system": "NCI/ADR-RES", "experiment": "Induction of apoptosis in human MCF7/ADR cells assessed as late apoptotic cells at 3 uM after 48 hrs by annexin V-FITC/PI dual staining based flow cytometry (reference value: 5.02%)", "assay_type": "functional"}, "MCF7 [27]": {"test_system": "MCF7", "experiment": "Induction of apoptosis in human MCF7 cells assessed as early apoptotic cells at 30 uM after 48 hrs by annexin V-FITC/PI dual staining based flow cytometry (reference value: 11%)", "assay_type": "functional"}, "Mus musculus": {"test_system": "Mus musculus", "experiment": "Toxicity in athymic nude Balb/C mouse xenografted with human H460 cells assessed as effect on abnormal behaviour at 100 mg/kg, po administered 3 times per week measured every 2 days", "assay_type": "organism-based", "details": "in vivo, 48 h", "summary_of_the_method": "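Nude mice, 5-to-6-week-old females, given 5 × 10^6 H460 cells sc in right flank in HBSS; at 100 mm3 tumour volume randomized, 6 per group. Vehicle; oral 100 mg/kg three times weekly; or ip 30 mg/kg once weekly. Toxicity signs and mortality observed daily; body weight measured every 2 days.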"}, "MCF7 [28]": {"test_system": "MCF7", "experiment": "Cell cycle arrest in human MCF7 cells assessed as accumulation at G0/G1 phase at 10 uM after 18 hrs by propidium iodide staining based flow cytometry (reference value: 45.22%)", "assay_type": "functional"}, "MCF7 [29]": {"test_system": "MCF7", "experiment": "Cell cycle arrest in human MCF7 cells assessed as accumulation at S phase at 10 uM after 18 hrs by propidium iodide staining based flow cytometry (reference value: 44.80%)", "assay_type": "functional"}, "NCI/ADR-RES [30]": {"test_system": "NCI/ADR-RES", "experiment": "Induction of apoptosis in human MCF7/ADR cells assessed as early apoptotic cells at 30 uM after 48 hrs by annexin V-FITC/PI dual staining based flow cytometry (reference value: 2.72%)", "assay_type": "functional"}, "NCI-H460": {"test_system": "NCI-H460", "experiment": "Antiproliferative activity against human H460 cells after 48 to 72 hrs by MTT assay", "assay_type": "functional, cell-based", "summary_of_the_method": "as §1"}, "[31]": {"experiment": "Resistance index, ratio of IC50 for human MCF7/ADR cells to IC50 for human MCF7 cells", "assay_type": "functional"}}, "data": [{"smiles": "N#Cc1ccc(COc2cccc(/C=N/NC(=O)c3cc4c(cn3)[nH]c3ccccc34)c2)cc1", "values": [{"measurement": "selectivity ratio", "setting": "[1]", "result": 28.3}, {"measurement": "IC50", "setting": "MCF7 [2]", "result": "0.93 to 1.02", "unit": "µM"}, {"measurement": "Activity", "setting": "NCI/ADR-RES [3]", "result": 8.52, "unit": "%"}, {"measurement": "Activity", "setting": "NCI/ADR-RES [4]", "result": 7.11, "unit": "%"}, {"measurement": "Activity", "setting": "MCF7 [5]", "result": "Dose-dependent effect"}, {"measurement": "Activity", "setting": "MCF7 [6]", "result": "Dose-dependent effect"}, {"measurement": "viability at 100 µM", "setting": "MCF7 [7]", "result": 47.2, "unit": "%"}, {"measurement": "Ratio IC50", "setting": "[8]", "result": 1.32}, {"measurement": "IC50", "setting": "Raji [9]", "result": "1.06 to 1.2", "unit": "µM"}, {"measurement": "IC50", "setting": "NCI/ADR-RES [10]", "result": 0.982, "unit": "µM"}, {"measurement": "Activity", "setting": "MCF7 [11]", "result": 41.83, "unit": "%"}, {"measurement": "Activity", "setting": "NCI/ADR-RES [12]", "result": 2.44, "unit": "%"}, {"measurement": "IC50", "setting": "A2780/Taxol", "result": 3.99, "unit": "µM"}, {"measurement": "viability at 100 µM", "setting": "NCI/ADR-RES [13]", "result": 53.5, "unit": "%"}, {"measurement": "Activity", "setting": "MCF7 [14]", "result": 28.8, "unit": "%"}, {"measurement": "viability at 10 µM", "setting": "NCI/ADR-RES [15]", "result": 70.1, "unit": "%"}, {"measurement": "Activity", "setting": "MCF7 [16]", "result": 0.26, "unit": "%"}, {"measurement": "Activity", "setting": "MCF7 [17]", "result": 9.31, "unit": "%"}, {"measurement": "inhibition at 1 µM", "setting": "Raji [18]", "result": 42.7, "unit": "%"}, {"measurement": "Activity", "setting": "NCI/ADR-RES [19]", "result": 19.1, "unit": "%"}, {"measurement": "Activity", "setting": "MCF7 [20]", "result": 38.9, "unit": "%"}, {"measurement": "selectivity ratio", "setting": "[21]", "result": 22.2}, {"measurement": "selectivity ratio", "setting": "[22]", "result": 29.3}, {"measurement": "Activity", "setting": "NCI/ADR-RES [23]", "result": 4.38, "unit": "%"}, {"measurement": "Activity", "setting": "MCF7 [24]", "result": 56.12, "unit": "%"}, {"measurement": "Activity", "setting": "MCF7 [25]", "result": 13.1, "unit": "%"}, {"measurement": "Activity", "setting": "NCI/ADR-RES [26]", "result": 7.2, "unit": "%"}, {"measurement": "Activity", "setting": "MCF7 [27]", "result": 19.4, "unit": "%"}, {"measurement": "Activity", "setting": "Mus musculus", "result": "Non-Toxic"}, {"measurement": "Activity", "setting": "MCF7 [28]", "result": 36.05, "unit": "%"}, {"measurement": "Activity", "setting": "MCF7 [29]", "result": 56.38, "unit": "%"}, {"measurement": "Activity", "setting": "NCI/ADR-RES [30]", "result": 4.85, "unit": "%"}, {"measurement": "IC50", "setting": "NCI-H460", "result": "1.64 to 1.73", "unit": "µM"}, {"measurement": "Ratio IC50", "setting": "[31]", "result": 1.06}]}]}
